In ChEMBL document CHEMBL1772996, “Bioactive constituents from the roots of Panax japonicus var. major and development of a LC-MS/MS method for distinguishing between natural and artifactual compounds” (J Nat Prod, 2011):
In brackets after ≈: the same amount, converted by molar mass. Activity calls are given as the source filed them. The calls are words filed in the database; no cut-off is given here.

Assays:
Neutrophil [1] = assay: Inhibition of fMLP/CB-stimulated superoxide anion generation in human neutrophils at 30 uM relative to control; type: functional
How it was run: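 Neutrophils isolated by dextran sedimentation, Ficoll Hypaque and hypotonic lysis, kept in Ca2+-free HBSS pH 7.4 at 4 °C. Given 0.5 mg/mL ferricytochrome c and 1 mM Ca2+, equilibrated 37 °C 2 min, compound 5 min. CB 1 μg/mL for 3 min, then 100 nM fMLP for 10 min. SOD-inhibitable ferricytochrome c reduction followed at 550 nm with stirring; mean ± S.E.M., n = 3–4.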

Neutrophil [2] = assay: Inhibition of fMLP/CB-activated human neutrophil degranulation assessed as inhibition of elastase release at 30 uM using MeO-Suc-Ala-Ala-Pro-Val-p-nitroanilide as a substrate after 5 mins relative to control; type: functional
How it was run: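 Isolated human neutrophils (dextran sedimentation, Ficoll Hypaque, hypotonic erythrocyte lysis; >98% viable by trypan blue) at 5×10^5/mL in Ca2+-free HBSS pH 7.4 with 100 μM MeO-Suc-Ala-Ala-Pro-Val-p-nitroanilide. Equilibrated 37 °C 2 min, compound 5 min, then activated with 100 nM fMLP plus 0.5 μg/mL CB. A405 monitored continuously. Expressed as % of initial elastase release rate in drug-free fMLP/CB control; mean ± S.E.M., n = 3–4.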

KB = assay: Cytotoxicity against human KB cells assessed as growth inhibition after 3 days by sulforhodamine B assay; type: functional
DU-145 = assay: Cytotoxicity against human DU145 cells assessed as growth inhibition after 3 days by sulforhodamine B assay; type: functional
A549 = assay: Cytotoxicity against human A549 cells assessed as growth inhibition after 3 days by sulforhodamine B assay; type: functional, cell-based
HCT-8 = assay: Cytotoxicity against human HCT8 cells assessed as growth inhibition after 3 days by sulforhodamine B assay; type: functional, cell-based

Compound | inhibition at 30 µM (Neutrophil [1]) [%] | inhibition at 30 µM (Neutrophil [2]) [%] | growth inhibition (GI) (KB) | growth inhibition (GI) (DU-145) | growth inhibition (GI) (A549) | growth inhibition (GI) (HCT-8) | GI50 (KB; 72 h) [µg/mL] | GI50 (DU-145; DU-145, 72 h) [µg/mL]
CC(C)=CCC[C@](C)(O[C@@H]1O[C@H](CO[C@@H]2O[C@H](CO)[C@@H](O)[C@H](O)[C@H]2O)[C@@H](O)[C@H](O)[C@H]1O)[C@H]1CC[C@]2(C)[C@@H]1[C@H](O)C[C@@H]1[C@@]3(C)CC[C@H](O[C@@H]4O[C@H](CO)[C@@H](O)[C@H](O)[C@H]4O[C@@H]4O[C@H](CO)[C@@H](O)[C@H](O)[C@H]4O)C(C)(C)[C@@H]3CC[C@]12C [GINSENOSIDE RB1] | 10.8 | 7.36 | inactive | inactive | inactive | inactive | – | –
CC(C)=CCC[C@](C)(O)[C@H]1CC[C@]2(C)[C@@H]1[C@H](O)C[C@@H]1[C@@]3(C)CC[C@H](O)C(C)(C)[C@@H]3[C@@H](O[C@@H]3O[C@H](CO)[C@@H](O)[C@H](O)[C@H]3O[C@@H]3O[C@H](CO)[C@@H](O)[C@H](O)[C@H]3O)C[C@]12C [GINSENOSIDE RF] | 8.94 | 29.5 | inactive | inactive | inactive | inactive | – | –
CC1(C)CC[C@]2(C(=O)O[C@@H]3O[C@H](CO)[C@@H](O)[C@H](O)[C@H]3O)CC[C@]3(C)C(=CC[C@@H]4[C@@]5(C)CC[C@H](O[C@@H]6O[C@H](C(=O)O)[C@@H](O[C@@H]7O[C@@H](CO)[C@H](O)[C@H]7O)[C@H](O)[C@H]6O)C(C)(C)[C@@H]5CC[C@]43C)[C@@H]2C1 | 14.6 | 27.6 | inactive | inactive | inactive | inactive | – | –
CC(C)=CCC[C@@](C)(O)[C@H]1CC[C@]2(C)[C@@H]1[C@H](O)C[C@@H]1[C@@]3(C)CC[C@H](O[C@@H]4O[C@H](CO)[C@@H](O)[C@H](O)[C@H]4O[C@@H]4O[C@H](CO)[C@@H](O)[C@H](O)[C@H]4O)C(C)(C)[C@@H]3CC[C@]12C | – | – | inactive | inactive | inactive | inactive | – | –
CC1(C)CC[C@]2(C(=O)O[C@@H]3O[C@H](CO)[C@@H](O)[C@H](O)[C@H]3O)CC[C@]3(C)C(=CC[C@@H]4[C@@]5(C)CC[C@H](O[C@@H]6O[C@H](C(=O)O)[C@@H](O[C@H]7O[C@@H](CO)[C@H](O)[C@H]7O)[C@H](O[C@@H]7O[C@H](CO)[C@@H](O)[C@H](O)[C@H]7O)[C@H]6O)C(C)(C)[C@@H]5CC[C@]43C)[C@@H]2C1 [STIPULEANOSIDE R2] | 0.78 | 23.7 | inactive | inactive | inactive | inactive | – | –
CC(C)=CC/C=C(\C)[C@H]1CC[C@]2(C)[C@@H]1[C@H](O)C[C@@H]1[C@@]3(C)CC[C@H](O[C@@H]4O[C@H](CO)[C@@H](O)[C@H](O)[C@H]4O[C@@H]4O[C@H](CO)[C@@H](O)[C@H](O)[C@H]4O)C(C)(C)[C@@H]3CC[C@]12C | – | – | inactive | inactive | inactive | inactive | – | –
CC(C)=CCC[C@](C)(O[C@@H]1O[C@H](CO)[C@@H](O)[C@H](O)[C@H]1O)[C@H]1CC[C@]2(C)[C@@H]1[C@H](O)C[C@@H]1[C@@]3(C)CC[C@H](O[C@@H]4O[C@H](CO)[C@@H](O)[C@H](O)[C@H]4O[C@@H]4O[C@H](CO)[C@@H](O)[C@H](O)[C@H]4O)C(C)(C)[C@@H]3CC[C@]12C [GINSENOSIDE RD] | -3.54 | 2.88 | inactive | inactive | inactive | inactive | – | –
CC(C)=CCC[C@](C)(O[C@@H]1O[C@H](CO)[C@@H](O)[C@H](O)[C@H]1O)[C@H]1CC[C@]2(C)[C@@H]1[C@H](O)C[C@@H]1[C@@]3(C)CC[C@H](O)C(C)(C)[C@@H]3[C@@H](O[C@@H]3O[C@H](CO)[C@@H](O)[C@H](O)[C@H]3O)C[C@]12C [GINSENOSIDE RG1] | 14.1 | 19 | inactive | inactive | inactive | inactive | – | –
CC(C)(O)[C@@H]1CC[C@@](C)([C@H]2CC[C@]3(C)[C@@H]2[C@H](O)C[C@@H]2[C@@]4(C)CC[C@H](O)C(C)(C)[C@@H]4[C@@H](O[C@@H]4O[C@H](CO)[C@@H](O)[C@H](O)[C@H]4O[C@@H]4O[C@H](CO)[C@@H](O)[C@H](O)[C@H]4O)C[C@]23C)O1 | 7.4 | -4.95 | inactive | inactive | inactive | inactive | – | –
C/C(=C/CC[C@](C)(O)[C@H]1CC[C@]2(C)[C@@H]1[C@H](O)C[C@@H]1[C@@]3(C)CC[C@H](O)C(C)(C)[C@@H]3[C@@H](O[C@@H]3O[C@H](CO)[C@@H](O)[C@H](O)[C@H]3O[C@@H]3O[C@H](CO)[C@@H](O)[C@H](O)[C@H]3O)C[C@]12C)CO [PANAJAPONOL A] | 20.3 | 42 | – | – | Active | Active | 6.3 (≈ 7.71 µM) | 7.3 (≈ 8.93 µM)
CC(C)=CCC[C@](C)(O)[C@H]1CC[C@]2(C)[C@@H]1[C@H](O)C[C@@H]1[C@@]3(C)CC[C@H](O[C@@H]4O[C@H](CO)[C@@H](O)[C@H](O)[C@H]4O[C@@H]4O[C@H](CO)[C@@H](O)[C@H](O)[C@H]4O)C(C)(C)[C@@H]3CC[C@]12C | – | – | inactive | inactive | inactive | inactive | – | –
CC[C@H](CC[C@@H](C)[C@H]1CC[C@H]2[C@@H]3CC=C4C[C@@H](O[C@@H]5O[C@H](CO)[C@@H](O)[C@H](O)[C@H]5O)CC[C@]4(C)[C@H]3CC[C@]12C)C(C)C [SITOGLUSIDE] | 7.45 | 21.7 | inactive | inactive | inactive | inactive | – | –
